This is an account of results in ChEMBL document CHEMBL3751707, “Silicon Incorporated Morpholine Antifungals: Design, Synthesis, and Biological Evaluation” (ACS Med Chem Lett, 2015).

Data set [1] has as its system Candida albicans. Description: Antifungal activity against Candida albicans ATCC 24433 after 24 to 36 hrs by broth microdilution method. It is filed as functional, organism-based. The method in brief:
(§1)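 CLSI broth microdilution against yeasts (M27-A3) and filamentous fungi (M38-A2). Read-outs: IC50 (concentration giving 50% growth inhibition), MIC, and MFC (minimum fungicidal concentration), all in μg/mL. Assay done twice in triplicate.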
(In general: Dilution methods test growth across graded concentrations, often in twofold steps.)

The test system of data set [2] is Candida albicans. Put plainly: Antifungal activity against Candida albicans ATCC 24433 after 72 hrs by broth microdilution method. It is filed as functional. The note with it: ATCC 24433, 72 h. The method in brief:
as §1

Data set [3] concerns Candida albicans. Description: Antifungal activity against Candida albicans ATCC 10231 after 24 to 36 hrs by broth microdilution method. It is filed as functional, organism-based. The method in brief:
as §1

The subject of data set [4] is Candida albicans. Description: Antifungal activity against Candida albicans ATCC 10231 after 72 hrs by broth microdilution method. In kind it is functional. As to conditions: ATCC 10231, 72 h. The method in brief:
as §1

The test system of data set [5] is Cryptococcus neoformans. Description: Antifungal activity against Cryptococcus neoformans ATCC 34664 after 24 to 36 hrs by broth microdilution method. In kind it is functional, organism-based. The method in brief: as §1
The test system of data set [6] is Cryptococcus neoformans. Description: Antifungal activity against Cryptococcus neoformans ATCC 34664 after 72 hrs by broth microdilution method. In kind it is functional. The note with it: ATCC 34664, 72 h. The method in brief:
as §1

In data set [7] the test system is Nakaseomyces glabratus. Description: Antifungal activity against Candida glabrata NCYC 388 after 24 to 36 hrs by broth microdilution method. It is filed as functional, organism-based. The method in brief:
as §1

In data set [8] the test system is Nakaseomyces glabratus. Description: Antifungal activity against Candida glabrata NCYC 388 after 72 hrs by broth microdilution method. In kind it is functional. The note with it: NCYC 388, 72 h. The method in brief:
as §1

Data set [9] has as its system Candida tropicalis. Put plainly: Antifungal activity against Candida tropicalis ATCC 750 after 24 to 36 hrs by broth microdilution method. It is filed as functional, organism-based. The method in brief: as §1
Data set [10] has as its system Candida tropicalis. Description: Antifungal activity against Candida tropicalis ATCC 750 after 72 hrs by broth microdilution method. It is filed as functional. The note with it: ATCC 750, 72 h. The method in brief:
as §1

Data set [11] deals with Aspergillus niger. Put plainly: Antifungal activity against Aspergillus niger ATCC 10578 after 48 hrs by broth microdilution method. In kind it is functional, organism-based. As to conditions: ATCC 10578, 48 h. The method in brief:
as §1

The subject of data set [12] is Aspergillus niger. Put plainly: Antifungal activity against Aspergillus niger ATCC 10578 after 72 hrs by broth microdilution method. It is filed as functional. As to conditions: ATCC 10578, 72 h. The method in brief:
as §1

Data set [13] in a line: Toxicity in human RBC assessed as hemolysis upto 128 ug/ml. It is filed as cell-based. As to conditions: erythrocyte.
The nature of data set [14]: Metabolic stability in mouse liver microsomes after 30 mins by LC-MS/MS analysis. In kind it is ADME. The note with it: read-out: Stability. The method in brief:
(§2)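 Test compounds were incubated 30 min with liver microsomes (human or mouse, per line), and values are reported as % metabolic stability after 30 min.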

A short description of data set [15]: Metabolic stability in human liver microsomes after 30 mins by LC-MS/MS analysis. As to conditions: read-out: Stability. It is filed as ADME. The method in brief:
as §2
A general note: Microsomes from liver hold many membrane-bound enzymes, among them those of drug oxidation.

Values after ≈ are worked out from the molar mass of the structure shown. Bounds are passed on as bounds.

A word on the IC50: it is the concentration that gives 50% inhibition. What is called MIC is the lowest concentration found to suppress growth. A higher MIC goes with a need for much substance. By MFC is commonly meant the lowest tested concentration that kills the fungus rather than only halting it. Read a low MFC as more potent killing.

On to `OC(Cn1cncn1)(Cn1cncn1)c1ccc(F)cc1F` [FLUCONAZOLE], for which the IC50 in data set [1] was 0.73 µg/mL (≈ 2.38 µM); in [3], 4.21 µg/mL (≈ 13.7 µM); in data set [5], 4.6 µg/mL (≈ 15 µM); in data set [7] it was 16 µg/mL (≈ 52.2 µM); in [9], 64 µg/mL (≈ 209 µM); in data set [11], greater than 256 µg/mL. The MIC is 2 µg/mL (≈ 6.53 µM) in data set [1]; 8 µg/mL (≈ 26.1 µM) in data set [3]; 32 µg/mL (≈ 104 µM) in data set [5]; 128 µg/mL (≈ 418 µM) in data set [7]; greater than 256 µg/mL in [9]; greater than 256 µg/mL in data set [11]. Also, the MFC in data set [2] is 4 µg/mL (≈ 13.1 µM); in [4], 16 µg/mL (≈ 52.2 µM); in data set [6], greater than 256 µg/mL; in data set [8] it was greater than 256 µg/mL; in data set [10] it was greater than 256 µg/mL; in data set [12], greater than 256 µg/mL.

On to `CC(Cc1ccc([Si](C)(C)C)cc1)CN1CCCCC1` (configuration not stated), for which the IC50 was found to be 0.12 µg/mL (≈ 0.414 µM) in data set [1]; 0.11 µg/mL (≈ 0.38 µM) in data set [3]; 0.0625 µg/mL (≈ 0.216 µM) in data set [5]; 0.035 µg/mL (≈ 0.121 µM) in data set [7]; 1 µg/mL (≈ 3.45 µM) in data set [9]; 41.2 µg/mL (≈ 142 µM) in [11]. The MIC was 0.25 µg/mL (≈ 0.863 µM) in [1]; 0.25 µg/mL (≈ 0.863 µM) in data set [3]; 0.125 µg/mL (≈ 0.432 µM) in data set [5]; 0.125 µg/mL (≈ 0.432 µM) in data set [7]; 4 µg/mL (≈ 13.8 µM) in data set [9]; 64 µg/mL (≈ 221 µM) in data set [11]. The minimum fungicidal concentration (MFC) in data set [2] amounted to 2 µg/mL (≈ 6.91 µM); in data set [4] it was 32 µg/mL (≈ 111 µM); in data set [6], 8 µg/mL (≈ 27.6 µM); in data set [8], 8 µg/mL (≈ 27.6 µM); in data set [10] it was 64 µg/mL (≈ 221 µM); in data set [12], 128 µg/mL (≈ 442 µM). Further, the Activity result in data set [13] is “Non-toxic”.

For `CC(Cc1ccc([Si](C)(C)C)cc1)CN1CCSCC1` (configuration not stated), the IC50 is 0.245 µg/mL (≈ 0.797 µM) in data set [1]; 0.5 µg/mL (≈ 1.63 µM) in data set [3]; 0.8 µg/mL (≈ 2.6 µM) in data set [5]; 0.25 µg/mL (≈ 0.813 µM) in [7]; 0.25 µg/mL (≈ 0.813 µM) in data set [9]; 1 µg/mL (≈ 3.25 µM) in data set [11]. Besides, the MIC was 1 µg/mL (≈ 3.25 µM) in data set [1]; 1 µg/mL (≈ 3.25 µM) in [3]; 2 µg/mL (≈ 6.5 µM) in data set [5]; 0.5 µg/mL (≈ 1.63 µM) in [7]; 2 µg/mL (≈ 6.5 µM) in [9]; 2 µg/mL (≈ 6.5 µM) in data set [11]. The MFC in data set [2] was 8 µg/mL (≈ 26 µM); in [4], 2 µg/mL (≈ 6.5 µM); in data set [6], 64 µg/mL (≈ 208 µM); in data set [8], 8 µg/mL (≈ 26 µM); in data set [10] it was greater than 256 µg/mL; in [12] it was greater than 256 µg/mL. Besides, in data set [13], the Activity entry was “Non-toxic”.

For `CC(Cc1ccc(C(C)(C)C)cc1)CN1C[C@@H](C)O[C@@H](C)C1` (some centres not stated) [FENPROPIMORPH], the IC50 in data set [1] is 0.21 µg/mL (≈ 0.692 µM); in [3] it was 0.833 µg/mL (≈ 2.74 µM); in data set [5], 0.25 µg/mL (≈ 0.824 µM); in data set [7], 0.25 µg/mL (≈ 0.824 µM); in [9] it was 0.125 µg/mL (≈ 0.412 µM); in data set [11], 1 µg/mL (≈ 3.3 µM). The MIC in data set [1] came to 0.5 µg/mL (≈ 1.65 µM); in [3] it was 2 µg/mL (≈ 6.59 µM); in data set [5] it was 1 µg/mL (≈ 3.3 µM); in [7] it was 1 µg/mL (≈ 3.3 µM); in [9], 2 µg/mL (≈ 6.59 µM); in data set [11], 4 µg/mL (≈ 13.2 µM). Also, the MFC in data set [2] is 4 µg/mL (≈ 13.2 µM); in data set [4] it was 2 µg/mL (≈ 6.59 µM); in [6] it was 64 µg/mL (≈ 211 µM); in data set [8] it was 128 µg/mL (≈ 422 µM); in data set [10] it was greater than 256 µg/mL; in [12] it was greater than 256 µg/mL. Moreover, the Activity entry in [13] was “Non-toxic”.

Regarding `CC(Cc1ccc([Si](C)(C)C)cc1)CN1CCS(=O)(=O)CC1` (configuration not stated), the MIC in [1], in [3], in data set [5], in [7], in data set [9] and in data set [11] was no less than 256 µg/mL throughout. The MFC in data set [2], in data set [4], in [6], in [8], in data set [10] and in data set [12] was no less than 256 µg/mL each time.

In the case of `CC(Cc1ccc([Si](C)(C)C)cc1)CN1CCOCC1` (configuration not stated), the IC50 in [1] worked out at 0.74 µg/mL (≈ 2.54 µM); in data set [3], 0.26 µg/mL (≈ 0.892 µM); in data set [5] it was 0.125 µg/mL (≈ 0.429 µM); in data set [7] it was 0.144 µg/mL (≈ 0.494 µM); in [9], 0.5 µg/mL (≈ 1.72 µM); in [11], 106 µg/mL (≈ 363 µM). Moreover, the MIC in data set [1] amounted to 1 µg/mL (≈ 3.43 µM); in data set [3], 0.5 µg/mL (≈ 1.72 µM); in [5], 0.5 µg/mL (≈ 1.72 µM); in [7], 0.5 µg/mL (≈ 1.72 µM); in [9], 8 µg/mL (≈ 27.4 µM); in data set [11] it was 128 µg/mL (≈ 439 µM). Moreover, the MFC in data set [2] was 8 µg/mL (≈ 27.4 µM); in data set [4], 8 µg/mL (≈ 27.4 µM); in [6], 2 µg/mL (≈ 6.86 µM); in data set [8] it was 16 µg/mL (≈ 54.9 µM); in [10], 16 µg/mL (≈ 54.9 µM); in data set [12] it was greater than 256 µg/mL. For the same molecule, the remaining at 0.5 h was 5.1% in [14] and 26% in [15].
